Tests used:
Mus musculus [1] = experiment: Ability to reinduce anesthesia in mice as a measure of in vivo sedative-hypnotic activity; type: functional
Method in brief: (§1)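 Male Royal Hart mice (20–25 g) were anesthetized with hexobarbital 70.0 mg/kg iv. While they were regaining the righting reflex, compound was given ip. Reinduction was scored as loss of righting reflex for 10 min. ED50 (mg/kg) is the dose reinducing anesthesia in 50% of mice, estimated by probit analysis (Miller–Tainter).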

Mus musculus [2] = experiment: Tested for ability to reinduce anesthesia in mice when administered intraperitoneally as a measure of in vivo sedative-hypnotic activity; D represents Toxic; type: functional, organism-based; method in brief: as §1
Rattus norvegicus [3] = experiment: Hypomotility effect in rats was tested when the compound was administered perorally; type: functional; details: po
Method in brief: (§2)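 Modified Irwin behavioural observation in male Wistar rats (130–160 g). ED50 (mg/kg) obtained by probit analysis; minimum 20 animals per drug.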

Rattus norvegicus [4] = experiment: Ataxia effect in rats was tested when the compound was administered perorally; type: functional; details: po; method in brief: as §2
Mus musculus [5] = experiment: Righting reflex effect in mice was tested when the compound was administered perorally; type: functional; details: po
Method in brief: (§3)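 Male Royal Hart mice (20–25 g) were dosed orally and scored in a modified Irwin behavioural observation screen. ED50 values (mg/kg) were estimated by probit analysis after Miller and Tainter, with at least 20 animals per drug. Values were reported as ED50 ± SE, or as the evaluation at the highest nontoxic dose used.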

Mus musculus [6] = experiment: Compound was tested for reinduction of anesthesia in mice when administered intraperitoneally; type: functional; details: ip
Method in brief: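 Male Royal Hart mice (20–25 g) anaesthetised with hexobarbital (70.0 mg/kg iv) were given drug ip as they regained the righting reflex (modified Winter method). ED50 is the dose producing loss of righting reflex for 10 min in 50% of mice, by probit analysis.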

Mus musculus [7] = experiment: Compound was tested for tonic convulsions when administered perorally; type: functional; details: po
Method in brief: (§4)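 Groups of five male Royal Hart mice (20–25 g) received test drug ip or orally 1 h before seizure induction with SaH 41-178 (50.0 mg/kg ip). ED50 is the dose preventing tonic convulsions or death in 50% of animals, by probit analysis.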

Mus musculus [8] = experiment: Prehensile effect in mice was tested when the compound was administered perorally; type: functional; details: po
Method in brief: (§5)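 Oral dosing of male Royal Hart mice (20–25 g), scored by a modified Irwin behavioural screen. ED50 (mg/kg) estimated by probit analysis; at least 20 animals per drug.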

[9] = Acute toxicity in mice after 72 hours when administered intraperitoneally; type: organism-based; details: mouse, in vivo, ip
Method in brief: (§6)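 Male Royal Hart mice (20–25 g) dosed intraperitoneally or orally; deaths scored at 2 h and 72 h. LD50 (mg/kg) estimated by probit analysis (Miller–Tainter), with at least 20 animals per drug.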

[10] = Acute toxicity in rats after 2 hours when administered perorally; type: organism-based; details: rat, in vivo, po
Method in brief: (§7)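 Male Wistar rats (130–160 g) dosed orally; lethality read at 2 h and 72 h. LD50 (mg/kg) derived by probit analysis (Miller–Tainter), using a minimum of 20 animals per drug.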

Mus musculus [11] = experiment: Compound was tested for mortality in mice when administered intraperitoneally; type: functional; details: ip
Method in brief: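 Male Royal Hart mice (20–25 g), groups of five, dosed ip 1 h before SaH 41-178 (50.0 mg/kg ip) to evoke seizures. ED50 is the dose preventing death in 50% of animals, estimated by probit analysis. At least 20 animals per drug.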

Mus musculus [12] = experiment: Compound was tested for tonic convulsions when administered intraperitoneally; type: functional; details: ip; method in brief: as §4
Mus musculus [13] = experiment: Compound was tested for mortality in mice when administered perorally; type: functional; details: po; method in brief: as §4
[14] = Acute toxicity in mice after 2 hours when administered perorally; type: organism-based; details: mouse, in vivo, po; method in brief: as §6
Mus musculus [15] = experiment: Docility effect in mice was tested when the compound was administered ip; type: functional
Method in brief: (§8)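 Modified Irwin observational screen in male Royal Hart mice (20–25 g). ED50 (mg/kg) by probit analysis; at least 20 animals per drug.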

Mus musculus [16] = experiment: Prehensile effect in mice was tested when the compound was administered intraperitoneally; type: functional; details: ip; method in brief: as §8
Mus musculus [17] = experiment: Righting reflex effect in mice was tested when the compound was administered intraperitoneally; type: functional; details: ip; method in brief: as §8
[18] = Acute toxicity in mice after 72 hours when administered perorally; type: organism-based; details: mouse, in vivo, po; method in brief: as §6
[19] = Acute toxicity in rats after 72 hours when administered perorally; type: organism-based; details: rat, in vivo, po; method in brief: as §7
Mus musculus [20] = experiment: Compound was tested for rotarod motor coordination in mice when administered perorally; type: functional; details: po
Method in brief: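 Modified Dunham–Miya rotarod test. Groups of five male Royal Hart mice (20–25 g) were trained on a 15 rpm corrugated rod for 60–90 s, then retested 30 and 60 min after drug or saline (ip or oral). Percent change in riding time versus controls; ED50 is the dose giving a 50% decrease, by probit analysis.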

Mus musculus [21] = experiment: Docility effect in mice was tested when the compound was administered perorally; type: functional; details: po; method in brief: as §5
Mus musculus [22] = experiment: Ataxia effect in mice was tested when the compound was administered intraperitoneally; type: functional; details: ip; method in brief: as §8
Mus musculus [23] = experiment: Hypomotility effect in mice was tested when the compound was administered intraperitoneally; type: functional; details: ip; method in brief: as §8
Rattus norvegicus [24] = experiment: Righting reflex effect in rats was tested when the compound was administered perorally; type: functional; details: po; method in brief: as §2
[25] = Acute toxicity in mice after 2 hours when administered intraperitoneally; type: organism-based; details: mouse, in vivo, ip; method in brief: as §6
Mus musculus [26] = experiment: Hypomotility effect in mice was tested when the compound was administered perorally; type: functional; details: po
Method in brief: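 Modified Irwin behavioral observation in male Royal Hart mice (20–25 g), observed for 2 h after dosing. ED50 (mg/kg) estimated by probit analysis per Miller and Tainter. At least 20 animals per drug.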

Mus musculus [27] = experiment: Compound was tested for rotarod motor coordination in mice when administered intraperitoneally; type: functional; details: ip
Method in brief: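 Male Royal Hart mice (20–25 g), groups of five, were trained to ride a corrugated-paper-covered rod turning at 15 rpm for 60–90 s. They were retested 30 and 60 min after ip drug or saline. Percent change in rotarod time was taken against controls. ED50 is the dose cutting rotarod time by 50%, estimated by probit analysis. At least 20 animals per drug.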

Mus musculus [28] = experiment: Ataxia effect in mice was tested when the compound was administered perorally; type: functional; details: po; method in brief: as §3

CC1(C)CSCC(C)(C)c2nc(-c3ccccc3)nnc21
ED50 (Mus musculus [1]): 31.3 mg/kg

Cc1cccc(-c2nnc3c([n+]2[O-])C(C)(C)OC3(C)C)c1
ED50 (Mus musculus [1]): 150 mg/kg

CC1(C)Cc2nnc(-c3cccc([N+](=O)[O-])c3)[n+]([O-])c2C(C)(C)O1
ED50 (Mus musculus [1]): 500 mg/kg

CCCc1nnc(-c2ccccn2)nc1C
ED50 (Mus musculus [2]): Toxic

CC1(C)OC(C)(C)c2nc(-c3ccncc3)nnc21
ED50 (Mus musculus [1]): 56.2 mg/kg

CC1(C)OC(C)(C)c2nc(-c3ccc4ccccc4n3)nnc21
ED50 (Mus musculus [1]): 168 mg/kg

CC1(C)OC(C)(C)c2nnc(-c3ccccc3)cc21.Cl
ED50 (Mus musculus [1]): 112 mg/kg

CC1(C)OC2(CCCCC2)c2c1nnc(-c1ccccc1)[n+]2[O-]
ED50 (Mus musculus [1]): 183 mg/kg

CC1(C)C/C(=N\Nc2ccccc2[N+](=O)[O-])C(C)(C)O1
ED50 (Mus musculus [1]): 1000 mg/kg

Cc1ccccc1-n1c(C)nc2ccccc2c1=O [METHAQUALONE]
ED50 (Rattus norvegicus [3]): 44 mg/kg
ED50 (Rattus norvegicus [4]): 23 mg/kg
ED50 (Mus musculus [5]): 23 mg/kg
ED50 (Mus musculus [6]): 19 mg/kg
ED50 (Mus musculus [7]): 39 mg/kg
ED50 (Mus musculus [8]): 30 mg/kg
LD50 at 72 h [9]: 470 mg/kg
LD50 at 2 h [10]: > 800 mg/kg
ED50 (Mus musculus [11]): 25 mg/kg
ED50 (Mus musculus [12]): 25 mg/kg
ED50 (Mus musculus [13]): 45 mg/kg
LD50 at 2 h [14]: > 400 mg/kg
ED50 (Mus musculus [15]): 31 mg/kg
ED50 (Mus musculus [1]): 20 mg/kg
ED50 (Mus musculus [16]): 37 mg/kg
ED50 (Mus musculus [17]): 34 mg/kg
LD50 at 72 h [18]: > 400 mg/kg
LD50 at 72 h [19]: 185 mg/kg
ED50 (Mus musculus [20]): 36 mg/kg
ED50 (Mus musculus [21]): 20 mg/kg
ED50 (Mus musculus [22]): 29 mg/kg
ED50 (Mus musculus [23]): 34 mg/kg
ED50 (Rattus norvegicus [24]): 52 mg/kg
LD50 at 2 h [25]: 565 mg/kg
ED50 (Mus musculus [26]): 25 mg/kg
ED50 (Mus musculus [27]): 25 mg/kg
ED50 (Mus musculus [28]): 23 mg/kg

CC1(C)C/C(=N\Nc2ccccc2)C(C)(C)O1
ED50 (Mus musculus [1]): 162 mg/kg

CC1(C)OC(C)(C)c2nc(-c3cnccn3)nnc21
ED50 (Mus musculus [1]): 100 mg/kg

CC1(C)C=CC(C)(C)c2nc(-c3cccc(S(N)(=O)=O)c3)nnc21
ED50 (Mus musculus [1]): 1000 mg/kg

CC1(C)Cc2nnc(-c3ccccc3)[n+]([O-])c2C(C)(C)O1
ED50 (Mus musculus [1]): 122 mg/kg

CC1(C)CSCC(C)(C)c2nc(-c3ccccn3)nnc21
ED50 (Mus musculus [2]): Toxic

CC1(C)OC(C)(C)c2c1nnc(-c1cccc(Cl)c1)[n+]2[O-]
ED50 (Mus musculus [1]): 500 mg/kg

CC1(C)OC(C)(C)c2c1nnc(-c1cc([N+](=O)[O-])cc([N+](=O)[O-])c1)[n+]2[O-]
ED50 (Mus musculus [1]): 500 mg/kg

CC1(C)OC(C)(C)C(N=N)=C1O
ED50 (Mus musculus [1]): 133 mg/kg

CC1(C)OC(C)(c2ccccc2)c2nnc(-c3cccc([N+](=O)[O-])c3)nc21 (stereo not given)
ED50 (Mus musculus [1]): 800 mg/kg
